# Published values pooled from the literature.
# Lines come from different studies, so protocols differ.
SMILES,tested on,assay,system,setting,endpoint,result
CN1CCCCC1Cn1cc(C(=O)c2cc([N+](=O)[O-])ccc2I)c2ccccc21 (racemic),,,"mouse, brain","intravenous, 25 mg/kg",Tmax,15 min
CC[C@H](C)[C@H](NC(=O)[C@H](CC(C)C)NC(=O)[C@H](Cc1c[nH]c2ccccc12)NC(=O)[C@H](CCC(N)=O)NC(=O)[C@@H](NC(=O)[C@H](Cc1ccccc1)NC(=O)[C@H](C)NC(=O)[C@H](CCCCNC(=O)COCCOCCNC(=O)COCCOCCNC(=O)CC[C@H](NC(=O)CCCCCCCCCCCCCCCCCCC(=O)O)C(=O)O)NC(=O)[C@H](CCC(N)=O)NC(=O)[C@H](C)NC(=O)[C@@H](NC(=O)[C@H](CCCCN)NC(=O)[C@H](CC(=O)O)NC(=O)[C@H](CC(C)C)NC(=O)C(C)(C)NC(=O)[C@@H](NC(=O)[C@H](CO)NC(=O)[C@H](Cc1ccc(O)cc1)NC(=O)[C@H](CC(=O)O)NC(=O)[C@H](CO)NC(=O)[C@@H](NC(=O)[C@H](Cc1ccccc1)NC(=O)[C@@H](NC(=O)CNC(=O)[C@H](CCC(=O)O)NC(=O)C(C)(C)NC(=O)[C@@H](N)Cc1ccc(O)cc1)[C@@H](C)O)[C@@H](C)O)[C@@H](C)CC)[C@@H](C)CC)C(C)C)C(=O)N[C@@H](C)C(=O)NCC(=O)NCC(=O)N1CCC[C@H]1C(=O)N[C@@H](CO)C(=O)N[C@@H](CO)C(=O)NCC(=O)N[C@@H](C)C(=O)N1CCC[C@H]1C(=O)N1CCC[C@H]1C(=O)N1CCC[C@H]1C(=O)N[C@@H](CO)C(N)=O,,,"human, plasma","subcutaneous, 1.5 mg, multiple doses, healthy volunteers",Cmax,198 ng/mL
Cc1ncc2n1-c1ccc(Cl)cc1C(c1ccccc1F)=NC2,,,"human, plasma","oral, 2 mg, single dose",Cmax,9.74 ng/mL
CCOC(=O)c1c(NCc2ccc(SC)cc2)c2cccc(C)c2[nH]c1=O,FRT,"cell growth or viability, MTS",,48 h,CC50,91.6 µM
N=C(N)NCCC[C@@H](NC(=O)[C@@H](N)Cc1ccccc1)C(=O)N[C@@H](Cc1ccccc1)C(=O)N[C@@H](CCCCN)C(N)=O,,,"human, plasma","subcutaneous, 25 mg, patients",Cmax,973 ng/mL
N=c1c2c(-c3ccccc3)c(-c3ccccc3)n(Cc3ccccc3)c2ncn1[C@H]1CC[C@H](O)CC1,,,"male cynomolgus monkey, plasma","oral, 1 mg/kg, single dose",bioavailability,> 80%
COc1ccc2c(c1)[C@]13CCCC[C@@H]1[C@H](C2)N(C)CC3,,,Caco-2,"10 µM, pH 6.5",efflux ratio,2
c1cc([C@H]2CC[C@]3(CC2)OO[C@]2(O3)C3CC4CC(C3)CC2C4)ccc1OCCN1CCOCC1,,,"human, plasma","oral, 1200 mg, patients",Cmax,1500 ng/mL
O=C(NCc1ccc(F)cc1)c1cccc(Nc2ccc(-c3ccccc3)nn2)c1,FRT,"cell growth or viability, MTS",,48 h,CC50,> 100 µM
